Test results taken from ChEMBL document CHEMBL3286372, “Design, synthesis and structure-activity relationship of novel semi-synthetic flavonoids as antiproliferative agents” (2014).

How the values were obtained:
[1] = Growth inhibition of human OVCAR4 cells after 48 hrs by coulter counting analysis; assay type: functional; details: OVCAR-4, 48 h
Method in brief: (§1)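 Five-dose NCI-60 follow-up, 0.01–100 µM, made from DMSO stock in buffered saline (final DMSO <1%), in duplicate wells. Cells in RPMI 1640 with 10% FBS at 6×10^4 cells/ml, 37 °C, 5% CO2, 48 h. Cells diluted tenfold in saline, Coulter-counted and corrected for dilution. GI50, TGI and LC50 taken from log concentration–percent growth curves.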

[2] = Growth inhibition of human OVCAR8 cells after 48 hrs by coulter counting analysis; assay type: functional; details: OVCAR-8, 48 h; method in brief: as §1
SK-OV-3 = assay: Growth inhibition of human SKOV3 cells after 48 hrs by coulter counting analysis; assay type: functional; details: SK-OV-3, 48 h; method in brief: as §1
A498 = assay: Growth inhibition of human A498 cells after 48 hrs by coulter counting analysis; assay type: functional; details: A498, 48 h
Method in brief: (§2)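 NCI five-dose screen at 0.01-100 µM, diluted from DMSO stocks in buffered saline (final DMSO <1%). Cells at 6×10^4 cells/ml in RPMI 1640 with 10% FBS, in duplicate wells, at 37 °C under 5% CO2 for 48 h. Cells diluted tenfold in saline and Coulter-counted. GI50, TGI and LC50 taken from log concentration-growth inhibition curves.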

ACHN = assay: Growth inhibition of human ACHN cells after 48 hrs by coulter counting analysis; assay type: functional; method in brief: as §2
CAKI-1 = assay: Growth inhibition of human CAKI-1 cells after 48 hrs by coulter counting analysis; assay type: functional; details: CAKI-1, 48 h; method in brief: as §2
[3] = Growth inhibition of human RXF393 cells after 48 hrs by coulter counting analysis; assay type: functional; details: RXF 393, 48 h; method in brief: as §1
TK-10 = assay: Growth inhibition of human TK10 cells after 48 hrs by coulter counting analysis; assay type: functional; details: TK-10, 48 h
Method in brief: (§3)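 NCI five-dose screen, 0.01-100 µM, from DMSO stocks diluted in buffer saline (final DMSO <1%). Cells grown in RPMI 1640 + 10% FBS, seeded at 6×10^4 cells/ml, in duplicate wells. Exposure 48 h at 37 °C, 5% CO2. Cells diluted 10-fold in saline and counted by Coulter counter. GI50 derived from log concentration–percent growth inhibition curves. Controls carried matching PBS/saline/DMSO.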

[4] = Growth inhibition of human UO31 cells after 48 hrs by coulter counting analysis; assay type: functional; details: UO-31, 48 h; method in brief: as §3
MCF7 = assay: Growth inhibition of human MCF7 cells after 48 hrs by coulter counting analysis; assay type: functional; details: MCF7, 48 h; method in brief: as §2
[5] = Growth inhibition of human BT549 cells after 48 hrs by coulter counting analysis; assay type: functional; details: BT-549, 48 h; method in brief: as §2
T47D = assay: Growth inhibition of human T47D cells after 48 hrs by coulter counting analysis; assay type: functional; method in brief: as §1
[6] = target: Cyclin-dependent kinase 2/cyclin E1 (Homo sapiens) (UniProt P24864+P24941); assay: Inhibition of CDK2/Cyclin E1 (unknown origin) at 20 uM after 30 mins by scintillation counting analysis relative to control; assay type: protein-complex assay
Method in brief: (§4)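 Recombinant kinases, cloned, expressed and purified in-house. Radiometric ³³P-ATP assay with kinase at ~10-50 nM final and 1-5 µg peptide or protein substrate. Compound at 20 µM final, in duplicate. Reaction started by adding ATP, run 30 min at ambient temperature, then spotted on P81 phosphocellulose. Plates washed in 1% phosphoric acid and counted by scintillation. No-substrate blank subtracted. Result is mean % activity change versus DMSO control.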

[7] = target: Glycogen synthase kinase-3 beta (Homo sapiens) (UniProt P49841); assay: Inhibition of GSK-3beta (unknown origin) at 20 uM after 30 mins by scintillation counting analysis relative to control; method in brief: as §4
Glycogen synthase kinase-3 beta (Homo sapiens), sequence (P49841 whole entry, looked up): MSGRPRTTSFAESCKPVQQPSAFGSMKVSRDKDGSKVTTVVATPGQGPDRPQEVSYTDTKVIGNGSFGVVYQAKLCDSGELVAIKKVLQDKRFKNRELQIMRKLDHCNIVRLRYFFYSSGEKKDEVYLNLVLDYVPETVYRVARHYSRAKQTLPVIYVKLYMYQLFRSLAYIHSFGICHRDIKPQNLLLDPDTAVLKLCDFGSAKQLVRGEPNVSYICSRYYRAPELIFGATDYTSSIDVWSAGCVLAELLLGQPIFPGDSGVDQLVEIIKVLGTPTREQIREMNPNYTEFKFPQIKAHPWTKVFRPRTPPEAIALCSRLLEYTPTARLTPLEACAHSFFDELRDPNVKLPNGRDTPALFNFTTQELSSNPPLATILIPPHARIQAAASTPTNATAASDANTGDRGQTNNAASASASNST

K562 = assay: Growth inhibition of human K562 cells after 48 hrs by coulter counting analysis; assay type: functional; details: K562, 48 h; method in brief: as §2
[8] = Growth inhibition of human MOLT4 cells after 48 hrs by coulter counting analysis; assay type: functional; details: MOLT-4, 48 h; method in brief: as §1
RPMI-8226 = assay: Growth inhibition of human RPMI8226 cells after 48 hrs by coulter counting analysis; assay type: functional; details: RPMI-8226, 48 h; method in brief: as §1
A549 = assay: Growth inhibition of human A549/ATCC cells after 48 hrs by coulter counting analysis; assay type: functional; details: A549, 48 h; method in brief: as §2
[9] = Growth inhibition of human EKVX cells after 48 hrs by coulter counting analysis; assay type: functional; method in brief: as §2
[10] = Growth inhibition of human HOP92 cells after 48 hrs by coulter counting analysis; assay type: functional; details: HOP-92, 48 h; method in brief: as §2
NCI-H226 = assay: Growth inhibition of human NCI-H226 cells after 48 hrs by coulter counting analysis; assay type: functional; details: NCI-H226, 48 h; method in brief: as §1
NCI-H460 = assay: Growth inhibition of human NCI-H460 cells after 48 hrs by coulter counting analysis; assay type: functional; details: NCI-H460, 48 h; method in brief: as §1
NCI-H522 = assay: Growth inhibition of human NCI-H522 cells after 48 hrs by coulter counting analysis; assay type: functional; details: NCI-H522, 48 h; method in brief: as §1
COLO 205 = assay: Growth inhibition of human COLO205 cells after 48 hrs by coulter counting analysis; assay type: functional; details: COLO 205, 48 h; method in brief: as §2
KM12 = assay: Growth inhibition of human KM12 cells after 48 hrs by coulter counting analysis; assay type: functional; details: KM12, 48 h; method in brief: as §2
SW-620 = assay: Growth inhibition of human SW620 cells after 48 hrs by coulter counting analysis; assay type: functional; details: SW-620, 48 h; method in brief: as §1
SF-268 = assay: Growth inhibition of human SF268 cells after 48 hrs by coulter counting analysis; assay type: functional; details: SF-268, 48 h; method in brief: as §1
SNB-19 = assay: Growth inhibition of human SNB19 cells after 48 hrs by coulter counting analysis; assay type: functional; details: SNB-19, 48 h; method in brief: as §1
SNB-75 = assay: Growth inhibition of human SNB75 cells after 48 hrs by coulter counting analysis; assay type: functional; details: SNB-75, 48 h; method in brief: as §1
U-251 = assay: Growth inhibition of human U251 cells after 48 hrs by coulter counting analysis; assay type: functional; details: U-251, 48 h; method in brief: as §3
M14 = assay: Growth inhibition of human M14 cells after 48 hrs by coulter counting analysis; assay type: functional; details: M14, 48 h; method in brief: as §2
MDA-MB-435 = assay: Growth inhibition of human MDA-MB-435 cells after 48 hrs by coulter counting analysis; assay type: functional; details: MDA-MB-435, 48 h; method in brief: as §2
SK-MEL-2 = assay: Growth inhibition of human SK-MEL-2 cells after 48 hrs by coulter counting analysis; assay type: functional; details: SK-MEL-2, 48 h; method in brief: as §1
SK-MEL-28 = assay: Growth inhibition of human SK-MEL-28 cells after 48 hrs by coulter counting analysis; assay type: functional; details: SK-MEL-28, 48 h; method in brief: as §1
[11] = Growth inhibition of human UACC257 cells after 48 hrs by coulter counting analysis; assay type: functional; details: UACC-257, 48 h; method in brief: as §3
[12] = Growth inhibition of human UACC62 cells after 48 hrs by coulter counting analysis; assay type: functional; details: UACC-62, 48 h; method in brief: as §3
[13] = Growth inhibition of human OVCAR3 cells after 48 hrs by coulter counting analysis; assay type: functional; details: OVCAR-3, 48 h; method in brief: as §1
CCRF-CEM = assay: Growth inhibition of human CCRF-CEM cells after 48 hrs by coulter counting analysis; assay type: functional; method in brief: as §2
Malme-3M = assay: Growth inhibition of human MALME-3M cells after 48 hrs by coulter counting analysis; assay type: functional; method in brief: as §2
[14] = read-out: LC50 (the source's name)

SMILES: COc1c(C(=O)/C=C/c2ccccc2)c(O)cc2occc12
- GI50 [1]: 5.4 µM
- GI50 [2]: 3.63 µM
- GI50 (SK-OV-3): 14.1 µM
- GI50 (A498): 7.97 µM
- GI50 (ACHN): 4.51 µM
- GI50 (CAKI-1): 8.07 µM
- GI50 [3]: 3.56 µM
- GI50 (TK-10): 11.2 µM
- GI50 [4]: 3.14 µM
- GI50 (MCF7): 3.52 µM
- GI50 [5]: 7.72 µM
- GI50 (T47D): 11.1 µM
- inhibition [6]: 1%
- inhibition [7]: 28%
- GI50 (K562): 4.43 µM
- GI50 [8]: 3.36 µM
- GI50 (RPMI-8226): 3.15 µM
- GI50 (A549): 8.62 µM
- GI50 [9]: 12.5 µM
- GI50 [10]: 1.64 µM
- GI50 (NCI-H226): 6.03 µM
- GI50 (NCI-H460): 3.02 µM
- GI50 (NCI-H522): 4.29 µM
- GI50 (COLO 205): 15.7 µM
- GI50 (KM12): 3.71 µM
- GI50 (SW-620): 3.52 µM
- GI50 (SF-268): 4.05 µM
- GI50 (SNB-19): 7.33 µM
- GI50 (SNB-75): 2.42 µM
- GI50 (U-251): 4.39 µM
- GI50 (M14): 8.89 µM
- GI50 (MDA-MB-435): 3.21 µM
- GI50 (SK-MEL-2): 12.4 µM
- GI50 (SK-MEL-28): 7.03 µM
- GI50 [11]: 7.01 µM
- GI50 [12]: 4.15 µM
- GI50 [13]: 3.76 µM

SMILES: COc1ccc(-c2cc(=O)c3c(OC)c4ccoc4c(/C=C/C=O)c3o2)cc1
- GI50 [1]: 3.8 µM
- GI50 [2]: 2.83 µM
- GI50 (SK-OV-3): 4.73 µM
- GI50 (A498): 17.2 µM
- GI50 (ACHN): 19.3 µM
- GI50 (CAKI-1): 5.03 µM
- GI50 [3]: 2.15 µM
- GI50 [4]: 3.17 µM
- GI50 (MCF7): 1.63 µM
- GI50 [5]: 2.14 µM
- GI50 (T47D): 2.03 µM
- inhibition [6]: 0%
- inhibition [7]: 11%
- GI50 (CCRF-CEM): 1.09 µM
- GI50 (K562): 2.8 µM
- GI50 [8]: 1.84 µM
- GI50 (RPMI-8226): 1.37 µM
- GI50 (A549): 18.5 µM
- GI50 [10]: 16.8 µM
- GI50 (NCI-H226): 2.93 µM
- GI50 (NCI-H460): 4.7 µM
- GI50 (NCI-H522): 34.6 µM
- GI50 (COLO 205): 27.6 µM
- GI50 (KM12): 12.3 µM
- GI50 (SW-620): 2.3 µM
- GI50 (SF-268): 4.38 µM
- GI50 (SNB-19): 3.16 µM
- GI50 (SNB-75): 3.13 µM
- GI50 (U-251): 2.53 µM
- GI50 (Malme-3M): 3.79 µM
- GI50 (M14): 2.24 µM
- GI50 (MDA-MB-435): 2.81 µM
- GI50 (SK-MEL-2): 9.06 µM
- GI50 (SK-MEL-28): 2.52 µM
- GI50 [11]: 3.63 µM
- GI50 [12]: 1.77 µM
- GI50 [13]: 3.92 µM

SMILES: COc1c2occc2c(OC)c2c(=O)c(CN3CCOCC3)c(/C=C/c3ccc(N(C)C)cc3)oc12
- GI50 [1]: 2.47 µM
- GI50 [2]: 5.15 µM
- GI50 (SK-OV-3): 2.72 µM
- GI50 (A498): 2.34 µM
- GI50 (ACHN): 2.16 µM
- GI50 (CAKI-1): 1.89 µM
- GI50 [3]: 1.81 µM
- GI50 (TK-10): 2.46 µM
- GI50 [4]: 1.43 µM
- GI50 (MCF7): 1.88 µM
- GI50 (T47D): 2.21 µM
- inhibition [6]: 0%
- inhibition [7]: 13%
- GI50 (CCRF-CEM): 1.17 µM
- GI50 (K562): 1.85 µM
- GI50 [8]: 1.58 µM
- GI50 (RPMI-8226): 1.49 µM
- GI50 (A549): 2.83 µM
- GI50 [9]: 2.24 µM
- GI50 [10]: 0.24 µM
- GI50 (NCI-H226): 2.06 µM
- GI50 (NCI-H460): 2.02 µM
- LC50 (lethal concentration, 50% net cell kill) (NCI-H460): 8.48 µM
- GI50 (NCI-H522): 1.83 µM
- GI50 (COLO 205): 1.66 µM
- CC50 (COLO 205; [14]): 5.87 µM
- GI50 (KM12): 1.73 µM
- GI50 (SW-620): 2.38 µM
- GI50 (SF-268): 2.22 µM
- GI50 (SNB-19): 1.98 µM
- GI50 (SNB-75): 1.39 µM
- LC50 (SNB-75): 5.75 µM
- GI50 (U-251): 2.49 µM
- GI50 (Malme-3M): 2.08 µM
- CC50 (Malme-3M; [14]): 8.65 µM
- GI50 (M14): 2.34 µM
- GI50 (MDA-MB-435): 2.05 µM
- GI50 (SK-MEL-2): 1.39 µM
- CC50 (SK-MEL-2; [14]): 5.89 µM
- GI50 (SK-MEL-28): 2.3 µM
- GI50 [11]: 2.54 µM
- GI50 [12]: 1.86 µM
- LC50 [12]: 7.61 µM
- GI50 [13]: 1.76 µM
